The record followed here is ChEMBL document CHEMBL4627291, “A bicyclic pentapeptide-based highly potent and selective pan-SIRT1/2/3 inhibitor harboring Nε-thioacetyl-lysine” (Bioorg Med Chem, 2020).

Data set [1] deals with T1, NAD-dependent protein deacetylase sirtuin-3, mitochondrial (Homo sapiens, UniProt Q9NTG7).
T1 sequence (Q9NTG7 whole entry): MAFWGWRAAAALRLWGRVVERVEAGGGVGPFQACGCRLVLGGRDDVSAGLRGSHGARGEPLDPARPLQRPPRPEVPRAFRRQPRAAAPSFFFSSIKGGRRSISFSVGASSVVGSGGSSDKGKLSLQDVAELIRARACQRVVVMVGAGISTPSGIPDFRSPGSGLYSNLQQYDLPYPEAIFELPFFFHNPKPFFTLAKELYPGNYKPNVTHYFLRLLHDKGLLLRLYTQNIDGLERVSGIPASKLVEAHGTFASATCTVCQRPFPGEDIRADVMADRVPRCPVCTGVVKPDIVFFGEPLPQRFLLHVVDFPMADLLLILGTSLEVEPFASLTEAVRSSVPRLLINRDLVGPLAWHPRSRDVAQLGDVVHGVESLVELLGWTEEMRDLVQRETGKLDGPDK
Put plainly: Inhibition of His6-tagged human SIRT3 deacetylation activity using SIRT3 acetyl-lysine as substrate substrate in presence of beta-NAD+ after 10 mins by reversed-phase HPLC analysis.

Data set [2] deals with T2, NAD-dependent protein deacetylase sirtuin-2 (Homo sapiens, UniProt Q8IXJ6).
T2 sequence (Q8IXJ6 whole entry): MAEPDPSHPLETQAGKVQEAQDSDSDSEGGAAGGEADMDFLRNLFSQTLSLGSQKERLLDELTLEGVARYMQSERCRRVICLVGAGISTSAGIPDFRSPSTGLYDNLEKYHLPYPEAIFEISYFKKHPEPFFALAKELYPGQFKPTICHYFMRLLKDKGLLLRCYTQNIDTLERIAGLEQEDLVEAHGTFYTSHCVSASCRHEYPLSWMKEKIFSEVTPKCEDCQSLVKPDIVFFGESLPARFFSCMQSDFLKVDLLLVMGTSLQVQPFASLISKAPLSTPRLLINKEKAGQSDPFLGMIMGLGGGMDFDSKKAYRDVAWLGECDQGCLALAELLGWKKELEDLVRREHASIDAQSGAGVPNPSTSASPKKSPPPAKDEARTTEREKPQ
In words: Inhibition of His6-tagged human SIRT2 deacetylation activity using SIRT1 acetyl-lysine as substrate in presence of beta-NAD+ after 12 mins by reversed-phase HPLC analysis. Put shortly:
(§1)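 Buffer: 50 mM Hepes pH 8.0, 137 mM NaCl, 2.7 mM KCl, 1 mM MgCl₂, 1 mM DTT, 0.5 mM β-NAD⁺, p53 380-384 K382-acetyl pentapeptide. SIRT1 runs use 0.3 mM peptide, 320 nM His₆- or GST-SIRT1, 10 min. SIRT2 runs use 0.39 mM peptide, 309 nM His₆-SIRT2, 12 min. Reactions run at 37 °C, quenched with HCl/acetic acid, read by C18 HPLC at 214 nm, turnover <10%. IC50 from Dixon plots.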

Data set [3] has as its target T3, NAD-dependent protein deacetylase sirtuin-1 (Homo sapiens, UniProt Q96EB6).
T3 sequence (Q96EB6 whole entry): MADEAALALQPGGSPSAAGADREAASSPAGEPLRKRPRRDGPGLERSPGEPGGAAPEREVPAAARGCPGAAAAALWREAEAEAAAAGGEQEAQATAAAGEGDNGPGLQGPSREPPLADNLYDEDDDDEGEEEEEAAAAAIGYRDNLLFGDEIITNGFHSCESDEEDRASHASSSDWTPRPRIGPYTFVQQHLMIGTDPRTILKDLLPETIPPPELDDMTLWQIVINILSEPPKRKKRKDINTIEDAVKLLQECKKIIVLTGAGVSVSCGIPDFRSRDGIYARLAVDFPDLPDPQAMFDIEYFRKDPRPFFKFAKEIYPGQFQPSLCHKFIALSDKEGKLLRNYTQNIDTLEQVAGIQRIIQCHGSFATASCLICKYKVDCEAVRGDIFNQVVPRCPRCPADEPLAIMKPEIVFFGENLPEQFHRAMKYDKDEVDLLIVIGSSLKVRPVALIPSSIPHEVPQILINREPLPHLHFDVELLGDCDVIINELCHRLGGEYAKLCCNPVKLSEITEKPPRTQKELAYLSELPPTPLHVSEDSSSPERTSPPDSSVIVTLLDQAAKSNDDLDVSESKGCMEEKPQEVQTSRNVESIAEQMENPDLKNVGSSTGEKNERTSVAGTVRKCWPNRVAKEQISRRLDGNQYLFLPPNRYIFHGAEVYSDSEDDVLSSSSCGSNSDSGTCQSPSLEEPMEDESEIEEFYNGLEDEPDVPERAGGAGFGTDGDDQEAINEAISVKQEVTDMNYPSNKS
Put plainly: Inhibition of His6/GST-tagged human SIRT1 deacetylation activity using SIRT1 acetyl-lysine as substrate in presence of beta-NAD+ after 10 mins by reversed-phase HPLC analysis. Put shortly: as §1

For data set [4], the system named is MCF7. Put plainly: Antiproliferative activity against human MCF7 cells assessed as cell growth inhibition at 100 uM measured after 72 hrs by MTT assay relative to control. Type of data set: functional. Conditions: MCF7, 72 h, read-out: GI. The procedure, abridged:
(§2)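 MCF-7 cells, 5 x 10³ per well, grown overnight in DMEM with 10% FBS, then exposed at 37 °C to 0, 5, 12.5, 25, 50 or 100 μM final (water stock) for 24, 48 or 72 h. Afterwards, PBS wash, MTT at 0.5 mg/mL final for 4 h at 37 °C, DMSO solubilization, absorbance at 568 nm; mean of five measurements.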
(In general: Tetrazolium assays rely on reduction of a dye to a coloured formazan, in cell work by metabolically active cells.)

The target in data set [5] is T4, NAD-dependent protein deacetylase sirtuin-1 (Homo sapiens) (UniProt Q96EB6).
T4 sequence (whole entry): T3 sequence (Q96EB6 whole entry)
Put plainly: Inhibition of SIRT1 deacetylation activity in human HCT116 cells assessed as increase in acetylated p53 K382 level by Western blot analysis. The class given is cell-based. Particulars: HCT-116. Put shortly:
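HCT116 cells (5 x 10⁵) in McCoy 5A with 10% FBS, treated 8 h at 37 °C at 0, 0.5, 2, 10, 50 and 100 μM final (water stock). Lysates run on SDS-PAGE, transferred to PVDF, probed with anti-acetyl-p53 K382 and anti-p53, HRP secondary, ECL detection.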

Data set [6] has as its target T5, NAD-dependent protein deacetylase sirtuin-7 (Homo sapiens, UniProt Q9NRC8).
T5 sequence (Q9NRC8 whole entry): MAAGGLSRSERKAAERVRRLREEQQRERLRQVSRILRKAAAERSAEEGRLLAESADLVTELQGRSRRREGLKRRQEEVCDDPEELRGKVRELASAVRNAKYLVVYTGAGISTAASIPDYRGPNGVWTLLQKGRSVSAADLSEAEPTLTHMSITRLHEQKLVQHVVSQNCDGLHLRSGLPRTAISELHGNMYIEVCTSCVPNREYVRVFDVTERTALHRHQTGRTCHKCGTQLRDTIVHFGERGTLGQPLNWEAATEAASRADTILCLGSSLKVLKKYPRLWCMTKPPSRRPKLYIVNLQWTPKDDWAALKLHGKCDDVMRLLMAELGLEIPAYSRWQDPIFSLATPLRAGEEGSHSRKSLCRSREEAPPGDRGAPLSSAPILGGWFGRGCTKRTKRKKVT
Put plainly: Inhibition of tRNA-activated His6-tagged human SIRT7 deacetylation activity using acetyl-lysine as substrate in presence of beta-NAD+ after 30 mins by reversed-phase HPLC analysis. Put shortly: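 His₆-SIRT7 (570 nM) with yeast tRNA (3-fold molar excess over enzyme) and RNase inhibitor (~1 U/μL). Substrate: 1.8 mM H3 12-24 K18-acetyl peptide with 3 mM β-NAD⁺, in 50 mM Hepes pH 8.0, 150 mM NaCl, 1 mM DTT, no KCl or MgCl₂; 30 min at 37 °C. Acid quench, C18 HPLC at 214 nm; IC50 by Dixon plot.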

For data set [7], the system named is SK-MEL-2. In words: Antiproliferative activity against human SK-MEL-2 cells assessed as cell growth inhibition measured up to 72 hrs by MTT assay. Type of data set: functional, cell-based. Put shortly:
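SK-MEL-2 melanoma cells, 5 x 10³ per well, grown overnight in MEM with 10% FBS, then exposed at 37 °C to 0, 5, 12.5, 25, 50 or 100 μM final (water stock) for 24, 48 or 72 h. Afterwards, PBS wash, MTT at 0.5 mg/mL final for 4 h at 37 °C, DMSO solubilization, A568 read; mean of five measurements.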

The target in data set [8] is NAD-dependent protein deacylase sirtuin-5, mitochondrial (Homo sapiens, UniProt Q9NXA8). Put plainly: Inhibition of His6-tagged human SIRT5 desuccinylation activity using succinyl-lysine as substrate in presence of beta-NAD+ after 5 mins by reversed-phase HPLC analysis. Particulars: in the assay text read “GST-tagged” for “His6-tagged”. The procedure, abridged:
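GST-SIRT5 (370 nM) with 0.88 mM succinyl-lysine peptide and 0.8 mM β-NAD⁺ in 50 mM Hepes pH 8.0, 137 mM NaCl, 2.7 mM KCl, 1 mM MgCl₂, 1 mM DTT; 5 min at 37 °C. Stopped with 100 mM HCl/0.16 M acetic acid; C18 HPLC at 214 nm, turnover <10%; IC50 by Dixon plot.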

Data set [9] can be described thus: Enzymatic stability assessed as pronase (unknown origin)-mediated compound hydrolysis at pH 7.3 measured up to 30 mins by HPLC method. The class given is ADME, Homo sapiens. Particulars: buffer, pH 7.3, 0.5 h. The procedure, abridged:
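Compound solution in water (160 μM) mixed 1:1 with Streptomyces griseus pronase (8 ng/μL) in 100 mM Tris·HCl pH 7.3 at 37 °C. Aliquots quenched with 1.0 M acetic acid at 0, 2.5, 5, 10, 20 and 30 min, then C18 RP-HPLC at 214 nm; mean of two measurements.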

In data set [10] the target is NAD-dependent protein deacylase sirtuin-6 (Homo sapiens, UniProt Q8N6T7). In words: Inhibition of His6-tagged human SIRT6 demyristoylation activity using myristoyl-lysine substrate in presence of beta-NAD+ after 12 mins by reversed-phase HPLC analysis. The procedure, abridged:
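His₆-SIRT6 (313 nM) with 0.02 mM myristoyl-lysine peptide and 0.2 mM β-NAD⁺ in Hepes pH 8.0 buffer with NaCl, KCl, MgCl₂ and 1 mM DTT; 12 min at 37 °C. Acid quench, C18 HPLC at 214 nm, turnover <10%; IC50 from Dixon plots.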

For data set [11], the system named is MCF7. In words: Antiproliferative activity against human MCF7 cells assessed as cell growth inhibition measured up to 72 hrs by MTT assay. Type of data set: functional, cell-based. The procedure, abridged:
as §2

Sequence of NAD-dependent protein deacylase sirtuin-5, mitochondrial (Q9NXA8 whole entry): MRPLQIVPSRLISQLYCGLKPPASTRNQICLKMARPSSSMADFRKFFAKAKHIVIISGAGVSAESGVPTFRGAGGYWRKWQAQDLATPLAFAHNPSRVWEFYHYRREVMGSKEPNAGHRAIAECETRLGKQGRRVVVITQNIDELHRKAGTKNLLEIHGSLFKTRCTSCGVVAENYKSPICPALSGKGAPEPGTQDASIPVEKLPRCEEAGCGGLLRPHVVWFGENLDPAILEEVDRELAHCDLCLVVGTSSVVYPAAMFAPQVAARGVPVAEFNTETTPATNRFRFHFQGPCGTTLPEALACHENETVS
Sequence of NAD-dependent protein deacylase sirtuin-6 (Q8N6T7 whole entry): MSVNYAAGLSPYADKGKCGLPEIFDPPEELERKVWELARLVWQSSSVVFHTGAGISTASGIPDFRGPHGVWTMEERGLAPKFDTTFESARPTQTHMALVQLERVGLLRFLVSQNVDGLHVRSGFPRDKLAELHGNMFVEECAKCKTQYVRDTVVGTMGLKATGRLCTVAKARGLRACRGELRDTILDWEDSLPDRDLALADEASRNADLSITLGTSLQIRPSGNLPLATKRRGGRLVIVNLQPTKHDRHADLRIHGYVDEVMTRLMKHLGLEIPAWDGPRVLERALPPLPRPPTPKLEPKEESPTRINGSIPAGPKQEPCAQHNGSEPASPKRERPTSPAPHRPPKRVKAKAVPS

Consider `CSCC[C@@H]1NC(=O)[C@@H](NC(=O)[C@H](CCCCNC(C)=S)NC(=O)[C@H](CCCCN)NC(=O)[C@H](Cc2c[nH]cn2)NC(C)=O)Cc2ccc(cc2)OCCCCCCCNC1=O`, for which the values for the IC50 in [1], in data set [2] and in data set [3] were 217 µM, 25.5 µM and 22.6 µM, respectively.

Turning to `CSCC[C@H](NC(=O)[C@H](CC(C)C)NC(=O)[C@H](CCCCNC(C)=S)NC(=O)[C@@H]1Cc2ccc(cc2)OCCCCCCCC(=O)N[C@@H](Cc2c[nH]cn2)C(=O)N1)C(N)=O`, the IC50 (in general, the concentration needed to halve the response being measured) in [2] turned out to be 1.33 µM; in data set [3] it was 0.673 µM.

As for `CSCC[C@H](NC(=O)[C@H](CC(C)C)NC(=O)[C@H](CCCCNC(C)=S)NC(=O)[C@@H]1Cc2ccc(cc2)OCCCCCCCCCCC(=O)N[C@@H](Cc2c[nH]cn2)C(=O)N1)C(N)=O`, the IC50 in data set [1] amounted to 1.1 µM; in data set [2], 4.31 µM; in [3], 1.25 µM.

Regarding `CSCC[C@H](NC(=O)[C@H](CC(C)C)NC(=O)[C@H](CCCCNC(C)=S)NC(=O)[C@@H]1Cc2ccc(cc2)OCCCC(=O)N[C@@H](Cc2c[nH]cn2)C(=O)N1)C(N)=O`, the results for the IC50 in [1], in data set [2] and in data set [3] were 0.75 µM, 0.68 µM and 0.171 µM, respectively.

In the case of `CC/C(=C(\c1ccccc1)c1ccc(OCCN(C)C)cc1)c1ccccc1` [TAMOXIFEN], in data set [4], the inhibition of growth at 100 µM is more than 80%.

For the compound `CSCC[C@@H]1NC(=O)[C@@H](NC(=O)[C@H](CCCCNC(C)=S)NC(=O)[C@H](CCCCN)NC(=O)[C@H](Cc2c[nH]cn2)NC(C)=O)Cc2ccc(cc2)OCCCCCNC1=O`, the IC50 in data set [2] is 115 µM; in [3], 13.6 µM.

With `CSCC[C@@H]1NC(=O)[C@@H](NC(=O)[C@H](CCCCNC(C)=S)NC(=O)[C@H](CCCCN)NC(=O)[C@H](Cc2c[nH]cn2)NC(C)=O)Cc2ccc(cc2)OCCCNC1=O`, the IC50 in data set [2] worked out at 60.8 µM; in data set [3] it was 34.3 µM.

As for `CSCC[C@H](NC(=O)[C@H](CC(C)C)NC(=O)[C@H](CCCCNC(C)=S)NC(=O)[C@@H]1Cc2ccc(cc2)OCCCCCC(=O)N[C@@H](Cc2c[nH]cn2)C(=O)N1)C(N)=O`, the IC50 is 1.03 µM in [2] and 0.646 µM in [3].

`CSCC[C@@H]1NC(=O)[C@@H](NC(=O)[C@H](CCCCNC(C)=S)NC(=O)[C@H](CCCCN)NC(=O)[C@H](Cc2c[nH]cn2)NC(C)=O)Cc2ccc(cc2)OCCCCCCCCCCNC1=O`: the IC50 in data set [1] worked out at 13.1 µM; in data set [2], 17.9 µM; in data set [3], 56.7 µM.

Regarding `CSCC[C@@H]1NC(=O)[C@@H](NC(=O)[C@H](CCCCNC(C)=S)NC(=O)[C@@H]2Cc3ccc(cc3)OCCCC(=O)N[C@@H](Cc3c[nH]cn3)C(=O)N2)Cc2ccc(cc2)OCCCCCNC1=O`, the inhibition entry in data set [5] is “Dose-dependent effect”. Moreover, the IC50 in data set [6] is 78.9 µM; in [8], 443 µM; in data set [1] it was 0.72 µM; in data set [10] it was 390 µM; in data set [2], 0.253 µM; in data set [3], 0.54 µM. The Activity result in data set [7] and in data set [11] was “Dose-dependent effect” in each case. For the same compound, the Stability entry in data set [9] was “Stable”.
